Rows were chosen to be rich in hits. Some 1.4% of all compounds tested hit in one or more screens of this group.
UCH37 inh = human UCH37 deubiquitinating enzyme inhibition | purified proteasome/UCH37, Ub-AMC cleavage fluorescence | AID 588478 | Q9Y5K5 | inhibition, % (test concentration not listed) | 330,000 compounds, 0.33% hits;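 active = mean inhibition over replicate wells above about 20%, limit read from the data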
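Material: Human UCH37 enzyme supplied as purified proteasome complex | Schedule: 30 min preincubation with enzyme, 25 min cleavage at room temperature | Detection: AMC fluorescence 355/460 nm | Measure: % inhibition of Ub-AMC cleavage fluorescence | Controls: Wells without proteasome as full block, compound-free enzyme plus substrate as uninhibited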
TbMetRS inhib = blocks T. brucei methionyl-tRNA synthetase activity | inhibition, % at 11.9 µM | purified T. brucei MetRS, ATP depletion, Kinase-Glo luminescence | 360,000 compounds, 0.4% hits;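 active = inhibition above a per-plate cutoff of the control wells' mean inhibition plus 3 SD, cut at about 5.5% in these data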
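Dosing: 11.9 µM single point; system: parasite MetRS enzyme; technique: luminescence of leftover ATP; times: 15 min enzyme-compound preincubation, 2 h reaction, 10 min detection, 25 °C; replicates: each compound tested once; read-out basis: percent inhibition relative to median high and low control wells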
Rin1-Abl PPI inh = blocks binding of human Rin1 to Abl | 360,000 compounds, 0.4% hits | AID 588664 | TR-FRET Rin1/Abl binding, biochemical | inhibition, % at 7.35 µM; in the data active = inhibition above about 5%, passing the limit was not always enough
Target sequence (P00519 whole entry, looked up): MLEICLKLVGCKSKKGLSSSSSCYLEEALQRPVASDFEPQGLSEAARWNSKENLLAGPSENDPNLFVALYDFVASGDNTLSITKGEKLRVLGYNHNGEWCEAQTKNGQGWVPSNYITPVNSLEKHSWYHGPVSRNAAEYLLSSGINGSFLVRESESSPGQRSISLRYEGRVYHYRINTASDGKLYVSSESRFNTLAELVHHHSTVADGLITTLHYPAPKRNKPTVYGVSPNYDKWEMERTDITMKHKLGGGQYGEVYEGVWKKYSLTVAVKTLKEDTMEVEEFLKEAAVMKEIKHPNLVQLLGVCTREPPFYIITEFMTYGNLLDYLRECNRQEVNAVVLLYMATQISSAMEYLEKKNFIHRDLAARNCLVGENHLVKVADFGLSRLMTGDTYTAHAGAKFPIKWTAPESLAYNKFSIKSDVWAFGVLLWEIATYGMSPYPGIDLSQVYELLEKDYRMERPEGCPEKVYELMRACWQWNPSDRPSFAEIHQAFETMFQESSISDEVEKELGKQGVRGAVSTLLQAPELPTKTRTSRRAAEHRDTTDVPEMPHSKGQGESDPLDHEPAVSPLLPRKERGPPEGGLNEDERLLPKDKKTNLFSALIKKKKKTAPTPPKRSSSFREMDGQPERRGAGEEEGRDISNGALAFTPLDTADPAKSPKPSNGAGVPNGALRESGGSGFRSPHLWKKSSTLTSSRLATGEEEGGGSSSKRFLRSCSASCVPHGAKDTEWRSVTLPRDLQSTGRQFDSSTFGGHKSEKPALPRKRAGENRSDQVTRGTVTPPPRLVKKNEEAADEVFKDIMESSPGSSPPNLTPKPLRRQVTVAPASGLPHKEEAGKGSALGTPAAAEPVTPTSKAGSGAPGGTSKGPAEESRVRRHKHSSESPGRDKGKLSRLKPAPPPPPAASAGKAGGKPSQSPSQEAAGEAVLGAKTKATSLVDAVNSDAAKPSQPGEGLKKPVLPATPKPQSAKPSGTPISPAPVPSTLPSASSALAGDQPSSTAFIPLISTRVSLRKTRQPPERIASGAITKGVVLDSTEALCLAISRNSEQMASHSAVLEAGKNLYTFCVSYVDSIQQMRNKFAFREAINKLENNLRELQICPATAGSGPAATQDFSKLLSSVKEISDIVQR
Target sequence (Q13671 whole entry, looked up): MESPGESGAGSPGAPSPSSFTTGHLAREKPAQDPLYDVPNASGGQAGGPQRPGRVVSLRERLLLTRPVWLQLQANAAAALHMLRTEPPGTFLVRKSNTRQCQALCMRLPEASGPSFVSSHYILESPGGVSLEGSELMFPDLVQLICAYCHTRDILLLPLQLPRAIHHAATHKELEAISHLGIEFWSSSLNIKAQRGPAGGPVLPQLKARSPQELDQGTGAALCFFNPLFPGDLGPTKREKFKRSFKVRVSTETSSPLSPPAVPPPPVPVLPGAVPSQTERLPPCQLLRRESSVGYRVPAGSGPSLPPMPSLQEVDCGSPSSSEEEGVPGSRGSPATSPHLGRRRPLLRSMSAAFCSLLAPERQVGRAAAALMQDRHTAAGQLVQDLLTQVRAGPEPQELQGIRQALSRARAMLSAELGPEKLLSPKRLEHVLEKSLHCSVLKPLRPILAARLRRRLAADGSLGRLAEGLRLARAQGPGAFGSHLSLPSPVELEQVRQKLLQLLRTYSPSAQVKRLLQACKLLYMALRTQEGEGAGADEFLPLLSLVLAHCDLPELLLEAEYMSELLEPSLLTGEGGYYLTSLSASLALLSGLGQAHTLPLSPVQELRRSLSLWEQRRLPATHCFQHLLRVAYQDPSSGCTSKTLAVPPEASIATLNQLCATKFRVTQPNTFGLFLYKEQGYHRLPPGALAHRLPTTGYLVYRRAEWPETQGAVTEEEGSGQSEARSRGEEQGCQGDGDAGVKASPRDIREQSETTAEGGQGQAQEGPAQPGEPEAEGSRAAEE
ATG4B inhibitor = blocks human ATG4B protease cleavage of LC3 substrate; ATG4B cleavage of LC3-PLA2, NBD-HPC fluorescence, 1 h; inhibition, % at 8.33 µM; 340,000 compounds, 0.51% hits; in the data active = inhibition above about 40%
ATG4B conf = confirmation of human ATG4B inhibitors; ATG4B protease fluorescent substrate cleavage assay; shares compounds with ATG4B inhibitor; 320 compounds, 92% hits; AID 504757; inhibition, % at 8.33 µM; in the data active = inhibition above about 39%
PLA2 ctr = inhibits human PLA2, flagging false ATG4B inhibitors; purified PLA2, NBD-C6-HPC fluorescence, 45 min; shares compounds with ATG4B inhibitor; inhibition, % at 8.33 µM; AID 588402; 1,600 compounds, 66% hits; in the data active = inhibition above about 50%
UCH37 confirm = confirmation of human UCH37 deubiquitinating enzyme inhibitors; shares compounds with UCH37 inh; Proteasome-bound UCH37, Ub-AMC cleavage fluorescence; inhibition, % at 20 µM; 480 compounds, 27% hits;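 active = average inhibition over replicates above about 50%, so the earlier screening hit is confirmed, limit read from the data; inactive = the rest, counted as false positives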;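 also: based on cleavage rate fitted by regression over a 30 min kinetic read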
Rin1-Abl confirm = Rin1-Abl interaction inhibition confirmation | TR-FRET Rin1-Abl binding, purified proteins | inhibition, % at 7.35 µM | 1,300 compounds, 49% hits | AID 602124 | shares compounds with Rin1-Abl PPI inh
GFP quench = GFP fluorescence interference artifact. shares compounds with Rin1-Abl PPI inh. inhibitors/quenchers counterscreen. inhibition, % at 6.75 µM. 1,300 compounds, 8.5% hits. AID 602125;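 also: ABL1-eGFP fusion protein alone without its partner RIN1-SBP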
GFP quench DR = counter-screen for Rin1-Abl inhibitors: GFP quenchers, dose response | shares compounds with Rin1-Abl PPI inh | AID 602182 | IC50, µM | 230 tested, under 10 active | GFP fluorescence interference/quenching counterscreen; call rule not given here;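 also: ABL1-eGFP fusion protein alone without its RIN1 binding partner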
TbMetRS confirm = Trypanosoma brucei MetRS inhibition confirmed | shares compounds with TbMetRS inhib | T. brucei MetRS enzyme, luminescence (ATP depletion) | inhibition, % at 11.9 µM | 1,400 compounds, 93% hits | AID 624412; in the data active = inhibition above about 7%
Jurkat tox = Jurkat T cell cytotoxicity for MetRS hits | 1,400 compounds, 12% hits | inhibition, % at 8.3 µM | Jurkat cells viability, ATP luminescence | AID 624413 | shares compounds with TbMetRS inhib; in the data active = inhibition above about 15%
Tb MetRS inh FP = inhibits T. brucei methionyl tRNA synthetase in orthogonal FP test; shares compounds with TbMetRS inhib; purified T. brucei MetRS, fluorescence polarization; inhibition, % at 11.9 µM; 1,400 compounds, 44% hits; AID 651607; in the data active = inhibition above about 17%
Of the large screens only hits and unclear results are named; the others gave an inactive call (follow-up assays come after a bar, where shown). Rule as the data show it, unless noted: active = inhibition above about 6.5%; inactive = the rest.

COc1c(Cl)cc(Cl)cc1CNc1ccc(S(N)(=O)=O)cc1	TbMetRS inhib 15.6, ATG4B inhibitor 81.7 | PLA2 ctr 85.2 | TbMetRS confirm 25.3 | Jurkat tox 17.4 | Tb MetRS inh FP inactive
COC(=O)c1cc(S(=O)(=O)NCC2CCN(Cc3cc(C)ccc3C)CC2)c[nH]1	none
Cc1cccc(NC(=O)c2ccc3c(c2)CCN3S(C)(=O)=O)c1C	none
CCOc1ccc2[nH]c3c(N4CCc5ccccc5C4)ncnc3c2c1	none (no result: UCH37 inh)
CSc1nc(-c2ccc(Cl)cc2)nn1S(=O)(=O)c1ccccc1	none
O=C(CCCn1c(=S)[nH]c2cc3c(cc2c1=O)OCO3)N1CCN(c2ccc(Cl)cc2)CC1	TbMetRS inhib 8.3, ATG4B inhibitor 53.0 | PLA2 ctr 56.6 | TbMetRS confirm 69.8 | Jurkat tox inactive | Tb MetRS inh FP 34.9
COc1ccc(CNc2ncnc3c2[nH]c2ccccc23)cc1	TbMetRS inhib 88.4, ATG4B inhibitor 47.3 (no result: UCH37 inh) | PLA2 ctr 70.5 | TbMetRS confirm 94.4 | Jurkat tox 24.0 | Tb MetRS inh FP 73.2
COc1ccc(-n2ncc3c2CC(C)(C)CC3NC(=O)C2CCN(C(C)=O)CC2)cc1 (stereo not given)	none
O=C(O)c1cc(N2N=C(C(F)(F)F)/C(=C/C=C/c3ccco3)C2=O)ccc1Cl	UCH37 inh 21.3, Rin1-Abl PPI inh 11.9, ATG4B inhibitor 95.8 | PLA2 ctr 78.4 | Rin1-Abl confirm inactive | GFP quench 26.0
CC(=O)C=NNc1ccccc1	none (no result: TbMetRS inhib, Rin1-Abl PPI inh, ATG4B inhibitor)
CN1CCN(C2=C(Cl)C(=O)c3ccccc3C2=O)CC1	UCH37 inh 96.7, ATG4B inhibitor 73.3 | ATG4B conf inactive | PLA2 ctr inactive | UCH37 confirm 96.6
CC1=Nc2ccccc2/C1=C/c1sc(=S)n(-c2cccc(C(=O)O)c2)c1O	UCH37 inh 26.5, ATG4B inhibitor 59.6 | PLA2 ctr 85.2 | UCH37 confirm 56.7
O=C1C=C(N2CCOCC2)c2ccccc2C1=O	UCH37 inh 97.4, ATG4B inhibitor 64.2 | ATG4B conf 52.9 | PLA2 ctr inactive | UCH37 confirm 130.5
Cc1cc(C)nc(SC2c3cccc4cccc(c34)C2NS(=O)(=O)c2ccccc2)n1 (stereo not given)	none
Nc1c(C(=O)Nc2ccccc2F)sc2nc(-c3cccnc3)ccc12	none
COc1ccc(NS(=O)(=O)c2ccc3c(c2)[C@H]2C=CC[C@H]2[C@@H](c2ccc(C(=O)O)cc2)N3)cc1	Rin1-Abl PPI inh 9.2, ATG4B inhibitor 77.8 (no result: UCH37 inh) | ATG4B conf inactive | PLA2 ctr inactive | Rin1-Abl confirm 9.5 | GFP quench 16.6
N=C(N)c1ccc(N=Nc2c(O)ccc3c2[nH]c2ccccc23)cc1	Rin1-Abl PPI inh 21.9, ATG4B inhibitor 86.1 (no result: UCH37 inh) | ATG4B conf 38.2 | PLA2 ctr inactive | Rin1-Abl confirm 23.8 | GFP quench 20.2
Cn1nc(-c2ccccn2)nc2c(=O)n(C)c(=O)nc1-2	UCH37 inh 97.4, TbMetRS inhib 30.6, Rin1-Abl PPI inh 41.8, ATG4B inhibitor 79.3 | ATG4B conf inactive | PLA2 ctr inactive | UCH37 confirm 100.0 | TbMetRS confirm 31.1 | Jurkat tox 65.9 | Tb MetRS inh FP inactive
CCS(=O)(=O)NCCc1cc2cc(C)c(C)cc2[nH]c1=O	none
O=C1/C(=C/C=C/c2ccco2)SC(=S)N1NS(=O)(=O)c1ccccc1	Rin1-Abl PPI inh 12.5, ATG4B inhibitor 78.3 | ATG4B conf 41.2 | PLA2 ctr inactive | Rin1-Abl confirm inactive | GFP quench 25.7
COC1=CC(=O)c2c(ccc3ncnc(N)c23)C1=O	Rin1-Abl PPI inh 16.6, ATG4B inhibitor 62.0 (no result: UCH37 inh) | ATG4B conf 48.7 | PLA2 ctr inactive | Rin1-Abl confirm 30.8 | GFP quench inactive | GFP quench DR inactive
COc1ccc(CCN2C(=S)N(C)C(=O)C2CC(=O)Nc2ccc(F)cc2)cc1 (stereo not given)	TbMetRS inhib 57.7, ATG4B inhibitor 43.5 | PLA2 ctr 56.3 | TbMetRS confirm 80.8 | Jurkat tox inactive | Tb MetRS inh FP 50.8
O=S(=O)(Nc1nc2ccccc2nc1Cl)c1ccc2c(c1)OCCO2	none
CN(C)C(CNC(=O)c1ccc(NC(=O)CC#N)cc1)c1ccccc1 (stereo not given)	Rin1-Abl PPI inh 10.1, ATG4B inhibitor 46.8 | PLA2 ctr 55.8 | Rin1-Abl confirm 6.7 | GFP quench inactive
ClCCn1cnc2c(SCc3ccccc3Cl)ncnc21	none
O=C(N/N=C1\C/C(=N\NC(=O)c2ccncc2)c2ccccc21)c1ccncc1	none (no result: UCH37 inh)
O=C(NCc1cccc(Cl)c1)NCc1cccc(Cl)c1	TbMetRS inhib 6.2, ATG4B inhibitor 72.6 | PLA2 ctr 76.6 | TbMetRS confirm 9.3 | Jurkat tox inactive | Tb MetRS inh FP inactive
Cc1ccc(S(=O)(=O)/N=C2/NC(=O)/C(=C/c3cc([N+](=O)[O-])ccc3O)S2)cc1	none (no result: UCH37 inh)
CCOc1cc(CNCCCN2CCOCC2)cc(Br)c1OCC(=O)Nc1cccc(C(F)(F)F)c1	none
COc1ccc(NC(=O)CS(=O)CC(=O)Nc2cc(Cl)ccc2OC)cc1 (stereo not given)	none
C1=C(CCNc2ncnc3c2[nH]c2ccccc23)CCCC1	TbMetRS inhib 79.2, ATG4B inhibitor 49.3 | PLA2 ctr 63.7 | TbMetRS confirm 97.5 | Jurkat tox 55.9 | Tb MetRS inh FP 75.7
FC(F)(F)c1cccc(CNC(=S)Nc2ccccc2)c1	TbMetRS inhib 15.3, ATG4B inhibitor 48.6 | PLA2 ctr 60.5 | TbMetRS confirm 29.4 | Jurkat tox inactive | Tb MetRS inh FP inactive
Cc1ccc(-c2nnc(Nc3ccc4c(c3)OCO4)c3ccccc23)cc1S(=O)(=O)NCCO	none
COc1cc(/C=C(\NC(=O)c2ccccc2)C(=O)NCCO)c([N+](=O)[O-])cc1OC	none
